# Results: ChEMBL document CHEMBL4138078, “Structure-based virtual screening and optimization of modulators targeting Hsp90-Cdc37 interaction” (Eur J Med Chem, 2017)
# Activity calls are given as the source filed them. The rule behind the calls is not given here.
# Key:
# [1] = species: Homo sapiens; assay: Inhibition of full length His-tagged HSP90/GST-tagged Cdc37 (unknown origin) interaction at 100 uM after 1 hr by HTRF assay relative to control
# How it was run: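 HTRF assay using His-tagged full-length Hsp90 and GST-tagged Cdc37 M, each 250 nM final, in PBS with an extra 400 mM KF, pH 7.4. Compound incubated 1 h at 37 °C. Anti-GST-Cryptate and anti-6His-XL665 then added, 0.5 h at 37 °C. Ex 320 nm; ratio = (665/620 nm) × 10000. No-compound negative control and reagent-only blank.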
# [2] = species: Homo sapiens; assay: Inhibition of full length His-tagged HSP90/GST-tagged Cdc37 (unknown origin) interaction at 10 uM after 1 hr by HTRF assay relative to control
# [3] = molecular target: T1, Heat shock protein HSP90 (Homo sapiens, UniProt P07900+P08238); assay: Inhibition of N-terminal GST-tagged HSP90 ATPase activity (unknown origin) expressed in Escherichia coli at 100 uM after 1 hr in presence of ATP by spectrophotometric assay relative to control
# How it was run: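 ADP Hunter Plus ADP-detection kit. Compound at 100 μM final in 15 mM HEPES, 20 mM NaCl, 1 mM EDTA, 10 mM MgCl2, 0.02% Tween20, pH 7.4. Mixed in equal volumes with Hsp90 (5 μM) and ATP (100 μM), 1 h at 37 °C. Detection reagents A and B added, 30 min at room temperature; ex 540/em 620 nm. Protein-free background; no-ligand wells set as 100% activity.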
# [4] = molecular target: T1, Heat shock protein HSP90; assay: Inhibition of GA-FITC binding to N-terminal GST-tagged HSP90 (unknown origin) expressed in Escherichia coli at 100 uM after 30 mins fluorescence polarization assay relative to control
# [5] = molecular target: T1, Heat shock protein HSP90; assay: Binding affinity to N-terminal GST-tagged HSP90 (unknown origin) expressed in Escherichia coli by biolayer interferometry analysis
# [6] = Inhibition of full length His-tagged HSP90/GST-tagged Cdc37 (unknown origin) interaction after 1 hr by HTRF assay; parameters: species or system Homo sapiens
# How it was run: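 Final 250 nM each of His-Hsp90 (full length) and GST-Cdc37 M in PBS with extra 400 mM KF, pH 7.4. Compound added (300 μM to 1.23 μM, three-fold steps), 1 h at 37 °C. Anti-GST-cryptate and anti-6His-XL665 added, 0.5 h at 37 °C. TR-FRET read at ex 320 nm, em 665/620 nm, ratio ×10000. No-compound and reagent-only controls included.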
# [7] = test system: MCF7; assay: Antiproliferative activity against human MCF7 cells after 72 hrs by MTT assay; format: functional, cell-based; conditions: MCF7, 72 h
# How it was run: (§1)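 Cells seeded at 10000/well and left 24 h, then exposed to compounds in DMSO (200 μM down to 0.823 μM, three-fold steps) for 72 h at 37 °C. Viability was read by MTT (5 mg/mL in PBS) with formazan dissolved in DMSO, OD at 490 nm. IC50 was taken from parallel experiments as mean ± SD. Media: MCF-7 in MEM, SKBR-3 in RPMI-1640, A549 in F12K, each with 10% FCS.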
# [8] = test system: SK-BR-3; assay: Antiproliferative activity against human SKBR3 cells after 72 hrs by MTT assay; format: functional, cell-based; conditions: SK-BR-3, 72 h; how it was run: as §1
# [9] = test system: A549; assay: Antiproliferative activity against human A549 cells after 72 hrs by MTT assay; format: functional, cell-based; conditions: A549, 72 h; how it was run: as §1
# [10] = species: Homo sapiens; assay: Inhibition of N-terminal GST-tagged HSP90/Cdc37 (unknown origin) interaction expressed in Escherichia coli preincubated with Cdc37 for 1 hr followed by addition to HSP90 by GST-pull down assay
# How it was run: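 Pull-down with 10 μg GST-Hsp90 N-terminal domain immobilised as bait on glutathione resin spin columns. Compound incubated with Cdc37 for 1 h at 37 °C, then added to the columns. Loading buffer 25 mM Tris, 0.15 M NaCl, pH 7.2; elution with extra 10 mM reduced glutathione; spins 1 min at 1,000 × g, 4 °C. Eluate analysed by SDS-PAGE and anti-GST/anti-His western blot.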
smiles,measurement,setting,value
CCOc1ccc(C(=O)C2=C(O)C(=O)N(CCOCCO)[C@@H]2c2cccc(OC)c2)cc1,inhibition,[1],< 10%
Cc1cc(NS(=O)(=O)c2ccc(NC(=O)CCC(=O)Nc3ccc(S(=O)(=O)Nc4cc(C)on4)cc3)cc2)no1,inhibition,[1],69.8 to 70%
COc1ccc([C@H](CC(=O)O)NC(=O)CCc2c(C)c3ccc(O)cc3oc2=O)cc1OC,inhibition,[1],< 10%
CO[C@H]1/C=C\C=C(/C)C(=O)NC2=CC(=O)C(NCCN(C)C)=C(C[C@@H](C)C[C@H](OC)[C@H](O)[C@@H](C)/C=C(\C)[C@@H]1OC(N)=O)C2=O (stereo in doubt),inhibition,[2],inactive
O=C(CCC(=O)Nc1ccc(S(=O)(=O)Nc2nccs2)cc1)Nc1ccc(S(=O)(=O)Nc2nccs2)cc1,inhibition,[1],< 10%
CCOC(=O)c1c(C)n(Cc2ccccc2)c2ccc(OC[C@H](O)CN3CCN(CCO)CC3)cc12,inhibition,[1],< 10%
NC(=O)C1CCN(C[C@H](O)COc2ccc(OC[C@@H](O)CN3CCC(C(N)=O)CC3)cc2)CC1,inhibition,[1],< 10%
Cn1c(SCC(=O)Nc2ccc3nc(SCC(=O)c4ccc(Cl)cc4)sc3c2)nnc1-c1ccc(N)cc1,inhibition,[1],< 10%
Cc1ccnc(NS(=O)(=O)c2ccc(NC(=O)CCC(=O)Nc3ccc(S(=O)(=O)Nc4nccc(C)n4)cc3)cc2)n1,inhibition,[1],< 10%
O=C(CC(=O)Nc1ccc(S(=O)(=O)Nc2ccccc2)cc1)Nc1ccc(S(=O)(=O)Nc2ccccc2)cc1,inhibition,[1],30.4%
O=C(CCC(=O)Nc1ccc(S(=O)(=O)Nc2ccccc2)cc1)Nc1ccc(S(=O)(=O)Nc2ccccc2)cc1,inhibition,[1],49.6%
C=C1[C@@H](C(=O)Nc2ccc(NS(=O)(=O)c3ccc(C)cc3)cc2)[C@@H]1C(=O)Nc1ccc(NS(=O)(=O)c2ccc(C)cc2)cc1,inhibition,[1],< 10%
Cc1ccnc(NS(=O)(=O)c2ccc(NC(=O)c3cccc(C(=O)Nc4ccc(S(=O)(=O)Nc5nccc(C)n5)cc4)c3)cc2)n1,inhibition,[1],< 10%
Cc1cc(C)c(NS(=O)(=O)c2ccc(NC(=O)CCCCC(=O)Nc3ccc(S(=O)(=O)Nc4c(C)cc(C)cc4C)cc3)cc2)c(C)c1,inhibition,[1],21.5%
COC(=O)c1cc(NCc2cc(Cl)c(OCC(N)=O)c(OC)c2)ccc1N1CCOCC1,inhibition,[1],< 10%
O=C1NCCCC[C@H]1N[C@@H]1CC(=O)N(c2ccc(N3C(=O)C[C@@H](N[C@@H]4CCCCNC4=O)C3=O)cc2)C1=O,inhibition,[1],< 10%
COc1ccc(S(=O)(=O)N(CC(=O)N/N=C/c2ccc(OCC(N)=O)cc2)c2ccccc2)cc1,inhibition,[1],< 10%
Cc1noc(NS(=O)(=O)c2ccc(NC(=O)CC(=O)Nc3ccc(S(=O)(=O)Nc4onc(C)c4C)cc3)cc2)c1C,inhibition,[1],< 10%
COc1ccccc1N(CC(=O)N/N=C/c1ccc(OCC(=O)Nc2ccccc2Cl)cc1)S(=O)(=O)c1ccc(C)cc1,inhibition,[1],13.6%
Cc1cc(NS(=O)(=O)c2ccc(NC(=O)CCCCC(=O)Nc3ccc(S(=O)(=O)Nc4cc(C)on4)cc3)cc2)no1,inhibition,[1],20.7%
COc1cc(/C=C2\SC(=S)N(CCCCCCN3C(=O)/C(=C\c4ccc(O)c(OC)c4)SC3=S)C2=O)ccc1O,inhibition,[1],17%
CCOC(=O)C1=C(CSc2nc3c(cc2C#N)CN(C)CC3)OC(N)=C(C#N)C1c1ccncc1 (stereo not drawn),inhibition,[1],< 10%
Cc1cc(NS(=O)(=O)c2ccc(NC(=O)c3ccc(C(=O)Nc4ccc(S(=O)(=O)Nc5cc(C)on5)cc4)cc3)cc2)no1,inhibition,[1],inactive
Cc1noc(NS(=O)(=O)c2ccc(NC(=O)CCC(=O)Nc3ccc(S(=O)(=O)Nc4onc(C)c4C)cc3)cc2)c1C,inhibition,[1],48.7%
COc1ccc(-c2c(C)oc3cc(OCCN4CCN(CCO)CC4)ccc3c2=O)cc1OC,inhibition,[1],< 10%
Cc1cc(NS(=O)(=O)c2ccc(NC(=O)CC(=O)Nc3ccc(S(=O)(=O)Nc4cc(C)on4)cc3)cc2)no1,inhibition,[1],65.6 to 66%
O=C(CCC(=O)Nc1ccc(S(=O)(=O)Nc2ccccn2)cc1)Nc1ccc(S(=O)(=O)Nc2ccccn2)cc1,inhibition,[1],< 10%
Cc1cc(NS(=O)(=O)c2ccc(NC(=O)CCCC(=O)Nc3ccc(S(=O)(=O)Nc4cc(C)on4)cc3)cc2)no1,inhibition,[1],59.3%
same,inhibition,[3],< 10%
same,inhibition,[4],inactive
same,Kd,[5],80.4 µM
same,IC50,[6],76.9 to 77 µM
same,IC50,[7],66.9 µM
same,IC50,[8],59.4 µM
same,IC50,[9],75.3 µM
same,inhibition,[10],Dose-dependent effect
CCOC(=O)c1cccc(NC(=O)CSc2nnc(-c3ccc(O)cc3)n2Cc2ccccc2)c1,inhibition,[1],14.1%
C[C@H](O)c1ccc(-c2ccc(CNCCCSc3nnnn3-c3ccccc3)o2)cc1,inhibition,[1],< 10%
CC.COc1ccc(NC(=O)C2=C(C)Nc3nc(CCCO)nn3[C@H]2c2ccc(OC)c(OC)c2)cc1,inhibition,[1],36.6%
same,inhibition,[3],45.7%
same,inhibition,[4],inactive
same,Kd,[5],> 100 µM
same,IC50,[6],154 µM
same,IC50,[7],> 100 µM
same,IC50,[8],> 100 µM
same,IC50,[9],> 100 µM
COc1cccc(C(c2c(N)nc(SCC(N)=O)[nH]c2=O)c2c(N)nc(SCC(N)=O)[nH]c2=O)c1,inhibition,[1],14.3%
NC(=O)COc1ccc(/C=N/NC(=O)[C@H]2CCCN2S(=O)(=O)c2ccc(Cl)cc2)cc1,inhibition,[1],< 10%
O=C(CCC(=O)Nc1ccc(S(=O)(=O)Nc2ncccn2)cc1)Nc1ccc(S(=O)(=O)Nc2ncccn2)cc1,inhibition,[1],< 10%
CC(=O)Nc1ccc(C(=O)OCCOC(=O)C2=C(C)NC(C)=C(C(=O)OCCNC(=O)c3ccccc3O)[C@H]2c2cccc([N+](=O)[O-])c2)cc1,inhibition,[1],< 10%
CC1=C(C(=O)OCCNC(=O)c2ccc(O)cc2)[C@@H](c2cccc([N+](=O)[O-])c2)C(C(=O)OCCNC(=O)c2ccccc2O)=C(C)N1,inhibition,[1],< 10%
CCOc1cc(CNc2ccc(N3CCOCC3)c(C(=O)OC)c2)cc(Cl)c1OCC(N)=O,inhibition,[1],< 10%
CS(=O)(=O)N(CC(=O)N/N=C/c1ccc(OCC(=O)Nc2ccc(F)cc2)cc1)c1ccc(Cl)c(Cl)c1,inhibition,[1],< 10%
Cn1nccc1NS(=O)(=O)c1ccc(NC(=O)CC(=O)Nc2ccc(S(=O)(=O)Nc3ccnn3C)cc2)cc1,inhibition,[1],50.9%
O[C@H](COc1ccc(OC[C@H](O)CN2CCN(c3cccc(Cl)c3)CC2)cc1)CN1CCN(c2cccc(Cl)c2)CC1,inhibition,[1],47.6%
same,IC50,[6],128 µM
same,IC50,[7],89.2 µM
same,IC50,[8],> 100 µM
same,IC50,[9],> 100 µM
CC/N=C1\S[C@H](CC(=O)Nc2cccc(NC(=O)C[C@@H]3S/C(=N/CC)N(CC)C3=O)c2)C(=O)C1CC (stereo partly drawn),inhibition,[1],< 10%
COc1ccc(CCNc2cc(N3CCN(CCO)CC3)ccc2[N+](=O)[O-])cc1OC,inhibition,[1],30.7%
same,IC50,[6],296 µM
same,IC50,[7],> 100 µM
same,IC50,[8],84.6 µM
same,IC50,[9],> 100 µM
COc1ccc(C(=O)Nc2ccccc2C(=O)NCCCCO)cc1OC,inhibition,[1],19.3%
CCCOC(=O)c1ccc(Oc2c(C)oc3c(CN4CCN(CCO)CC4)c(O)ccc3c2=O)cc1,inhibition,[1],< 10%
COc1ccc(NS(=O)(=O)c2ccc(NC(=O)CCC(=O)Nc3ccc(S(=O)(=O)Nc4ccc(OC)nn4)cc3)cc2)nn1,inhibition,[1],< 10%
